Source: ChEMBL document CHEMBL5058577, “EUbOPEN Chemogenomics Library 2 (Multiplex)” (2022)

Test system: Fibroblast
Assay: Multiplex assay against human fibroblast
Assay type: toxicity, cell-based
Outline: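 Imaging took place on a CQ1 microscope at 37°C and 5% CO2 once compound had been added to live cells stained at seeding with Hoechst33342, BioTracker Green Microtubule Cytoskeleton Dye, MitoTracker Red and Annexin V Alexa Fluor 680. CellPathfinder machine-learning gating classed cells as Hoechst high-intensity objects or normal cells, classed normal cells as having healthy, pyknosed or fragmented nuclei, and classed pyknosed cells as mitotic or apoptotic. Tubulin, mitochondrial-mass and membrane-permeability phenotypes are per cents of the healthy-nucleus cells.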

[1] = 12 h, 1 µM, compound concentration 1 uM, replicate 1
[2] = 12 h, 1 µM, compound concentration 1 uM, replicate 2
[3] = 12 h, 10 µM, compound concentration 10 uM, replicate 1
[4] = 12 h, 10 µM, compound concentration 10 uM, replicate 2
[5] = 24 h, 1 µM, compound concentration 1 uM, replicate 1
[6] = 24 h, 1 µM, compound concentration 1 uM, replicate 2
[7] = 24 h, 10 µM, compound concentration 10 uM, replicate 1
[8] = 24 h, 10 µM, compound concentration 10 uM, replicate 2
[9] = 48 h, 1 µM, compound concentration 1 uM, replicate 1
[10] = 48 h, 1 µM, compound concentration 1 uM, replicate 2
[11] = 48 h, 10 µM, compound concentration 10 uM, replicate 1
[12] = 48 h, 10 µM, compound concentration 10 uM, replicate 2

CCOc1c2c(c(OCC)c3ncccc13)CN(c1ccc(CS(=O)(=O)NC(=O)Cc3ccccc3OC)cc1C)C2=O
Population Apoptotic (%) [1]: 44%
Population Fragmented Nuclei (%) [1]: 15%
Population Healthy Nuclei (%) [1]: 68%
Population Hoechst High Intensity Objects (%) [1]: 0%
Population Membrane Permeable-Phenotype (%) [1]: 1%
Population Mitochondria Different-Phenotype (%) [1]: 3%
Population Mitotic Cells (%) [1]: 55%
Population Normal (%) [1]: 99%
Population Pyknosed Nuclei (%) [1]: 15%
Population Tubulin-Different-Phenotype (%) [1]: 23%
Total Cell Count [1]: 120
Population Apoptotic (%) [2]: 38%
Population Fragmented Nuclei (%) [2]: 37%
Population Healthy Nuclei (%) [2]: 42%
Population Hoechst High Intensity Objects (%) [2]: 4%
Population Membrane Permeable-Phenotype (%) [2]: 8%
Population Mitochondria Different-Phenotype (%) [2]: 2%
Population Mitotic Cells (%) [2]: 61%
Population Normal (%) [2]: 95%
Population Pyknosed Nuclei (%) [2]: 19%
Population Tubulin-Different-Phenotype (%) [2]: 62%
Total Cell Count [2]: 111
Population Apoptotic (%) [3]: 35%
Population Fragmented Nuclei (%) [3]: 15%
Population Healthy Nuclei (%) [3]: 63%
Population Hoechst High Intensity Objects (%) [3]: 1%
Population Membrane Permeable-Phenotype (%) [3]: 1%
Population Mitochondria Different-Phenotype (%) [3]: 6%
Population Mitotic Cells (%) [3]: 64%
Population Normal (%) [3]: 98%
Population Pyknosed Nuclei (%) [3]: 21%
Population Tubulin-Different-Phenotype (%) [3]: 27%
Total Cell Count [3]: 161
Population Apoptotic (%) [4]: 21%
Population Fragmented Nuclei (%) [4]: 19%
Population Healthy Nuclei (%) [4]: 50%
Population Hoechst High Intensity Objects (%) [4]: 3%
Population Membrane Permeable-Phenotype (%) [4]: 7%
Population Mitochondria Different-Phenotype (%) [4]: 8%
Population Mitotic Cells (%) [4]: 78%
Population Normal (%) [4]: 96%
Population Pyknosed Nuclei (%) [4]: 29%
Population Tubulin-Different-Phenotype (%) [4]: 54%
Total Cell Count [4]: 146
Population Apoptotic (%) [5]: 56%
Population Fragmented Nuclei (%) [5]: 13%
Population Healthy Nuclei (%) [5]: 67%
Population Hoechst High Intensity Objects (%) [5]: 3%
Population Membrane Permeable-Phenotype (%) [5]: 2%
Population Mitochondria Different-Phenotype (%) [5]: 3%
Population Mitotic Cells (%) [5]: 43%
Population Normal (%) [5]: 96%
Population Pyknosed Nuclei (%) [5]: 18%
Population Tubulin-Different-Phenotype (%) [5]: 23%
Total Cell Count [5]: 127
Population Apoptotic (%) [6]: 46%
Population Fragmented Nuclei (%) [6]: 37%
Population Healthy Nuclei (%) [6]: 32%
Population Hoechst High Intensity Objects (%) [6]: 2%
Population Membrane Permeable-Phenotype (%) [6]: 18%
Population Mitotic Cells (%) [6]: 53%
Population Normal (%) [6]: 97%
Population Pyknosed Nuclei (%) [6]: 29%
Population Tubulin-Different-Phenotype (%) [6]: 69%
Total Cell Count [6]: 104
Population Apoptotic (%) [7]: 42%
Population Fragmented Nuclei (%) [7]: 17%
Population Healthy Nuclei (%) [7]: 66%
Population Hoechst High Intensity Objects (%) [7]: 3%
Population Membrane Permeable-Phenotype (%) [7]: 1%
Population Mitochondria Different-Phenotype (%) [7]: 2%
Population Mitotic Cells (%) [7]: 57%
Population Normal (%) [7]: 96%
Population Pyknosed Nuclei (%) [7]: 15%
Population Tubulin-Different-Phenotype (%) [7]: 19%
Total Cell Count [7]: 171
Population Fragmented Nuclei (%) [8]: 25%
Population Healthy Nuclei (%) [8]: 49%
Population Hoechst High Intensity Objects (%) [8]: 4%
Population Membrane Permeable-Phenotype (%) [8]: 5%
Population Normal (%) [8]: 95%
Population Pyknosed Nuclei (%) [8]: 25%
Population Tubulin-Different-Phenotype (%) [8]: 50%
Total Cell Count [8]: 142
Population Apoptotic (%) [9]: 57%
Population Fragmented Nuclei (%) [9]: 18%
Population Healthy Nuclei (%) [9]: 66%
Population Hoechst High Intensity Objects (%) [9]: 3%
Population Membrane Permeable-Phenotype (%) [9]: 1%
Population Mitochondria Different-Phenotype (%) [9]: 3%
Population Mitotic Cells (%) [9]: 42%
Population Normal (%) [9]: 96%
Population Pyknosed Nuclei (%) [9]: 15%
Population Tubulin-Different-Phenotype (%) [9]: 26%
Total Cell Count [9]: 128
Population Apoptotic (%) [10]: 66%
Population Fragmented Nuclei (%) [10]: 47%
Population Healthy Nuclei (%) [10]: 40%
Population Hoechst High Intensity Objects (%) [10]: 5%
Population Membrane Permeable-Phenotype (%) [10]: 5%
Population Mitochondria Different-Phenotype (%) [10]: 7%
Population Mitotic Cells (%) [10]: 33%
Population Normal (%) [10]: 94%
Population Pyknosed Nuclei (%) [10]: 12%
Population Tubulin-Different-Phenotype (%) [10]: 72%
Total Cell Count [10]: 105
Population Apoptotic (%) [11]: 71%
Population Fragmented Nuclei (%) [11]: 16%
Population Healthy Nuclei (%) [11]: 63%
Population Hoechst High Intensity Objects (%) [11]: 7%
Population Membrane Permeable-Phenotype (%) [11]: 1%
Population Mitochondria Different-Phenotype (%) [11]: 2%
Population Mitotic Cells (%) [11]: 28%
Population Normal (%) [11]: 92%
Population Pyknosed Nuclei (%) [11]: 20%
Population Tubulin-Different-Phenotype (%) [11]: 20%
Total Cell Count [11]: 171
Population Apoptotic (%) [12]: 29%
Population Fragmented Nuclei (%) [12]: 34%
Population Healthy Nuclei (%) [12]: 45%
Population Hoechst High Intensity Objects (%) [12]: 9%
Population Membrane Permeable-Phenotype (%) [12]: 7%
Population Mitochondria Different-Phenotype (%) [12]: 5%
Population Mitotic Cells (%) [12]: 70%
Population Normal (%) [12]: 90%
Population Tubulin-Different-Phenotype (%) [12]: 51%
Total Cell Count [12]: 131
